Experimental data from the array DNA melting data of Ke et al. (doi:10.1101/2024.01.08.574731).

Key:
[1] = folding enthalpy; higher = less favourable; fluorescence melt of hairpins on a sequencing array, two-state fit; conditions: sodium 0.088 M
Outline: (§1)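 Melting temperature and folding enthalpy were obtained by bootstrapped two-state fitting. Fits used Cy3 fluorescence of library hairpins with annealed Cy3 and quencher oligos on a sequenced MiSeq flow cell, imaged in 50 mM Na-HEPES pH 8.0, 25 mM NaCl in 2.5 °C steps up to 60 °C and normalised to pre-quench Cy3 and control constructs. Four replicates were combined by inverse-variance weighting, and fitted temperatures were raised by 9.35 °C to match UV melts.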

[2] = melting temperature; fluorescence melt of hairpins on a sequencing array, two-state fit, raised by 9.35 °C to match UV melts; conditions: sodium 0.088 M
Outline: as §1

Row | Sequence | folding enthalpy [1] [kcal/mol] | Tm [2] [°C]
1 | GTCTCGCCGAAAGGCGAC (((..(((....)))))) | -6.03 | 39.5
2 | GCGGCGCGAAAGCACAGC ((.(.((....)).).)) | -29.9 | 63.7
3 | GTGCAAGGAAACTTGCGC (.(((((....))))).) | -27.6 | 59.1
4 | GATCGGGAGCCGATC ((((((...)))))) | -22 | 53.7
5 | GATCCCCCGTGGGATC ((((((....)))))) | -36.7 | 60.5
6 | GCTTTGCGAAAGCATCGC ((..(((....)))..)) | -13.7 | 48.7
7 | GATCCCATTAGGGATC ((((((....)))))) | -36.5 | 63
8 | GATCTCCGCGGAGATC ((((((....)))))) | -50.1 | 60.9
9 | GAACACGCGAAAGCGTTC (((..(((....)))))) | -8.07 | 27.9
10 | GAAGTAGGAAACTGCTTC ((((.((....)).)))) | -34.4 | 43.3
11 | CGCGGATAGTTCCGCG ((((((....)))))) | -35.4 | 68.5
12 | GATATAGGAAACTGTATC ((((.((....)).)))) | -21.4 | 34.6
13 | GCACCTGGAAACAAGTGC ((((.((....)).)))) | -27.4 | 41.1
14 | GATCCACATTGGATC ((((((...)))))) | -25.2 | 52.2
15 | GGGACCGAAAGGTTACCC ((((((....)))..))) | -17.6 | 47
16 | GCATCGGGAAACCGACAC (..((((....))))..) | -11.9 | 25.8
17 | GTCGGCCGAAAGGCGGAC (((.(((....))).))) | -27.5 | 67.8
18 | GCGGTCGGAAACAACCGC (((((.(....).))))) | -34.7 | 55.1
19 | GGCGGTGGAAACGCTGCC (((.(.(....).).))) | -21.9 | 54.6
20 | GGGACTGCGAAAGCACCC (((..(((....)))))) | -9.02 | 37.3
21 | GTAGGTGGAAACGCTTAC (((.(.(....).).))) | -23 | 31.4
22 | CGAATCCGGAAACGGTCG (((..(((....)))))) | -11.9 | 33.6
23 | GTGCTGTCGAAAGACCAC (((..(((....)))))) | -13.1 | 45.4

Row | Sequence | folding enthalpy [1] [kcal/mol] | Tm [2] [°C]
24 | GGGGGCGAAAGCCCGCCC ((((((....)))..))) | -9.36 | 55.6
25 | GCCTTGACGAAAGTCGGC (((..(((....)))))) | -16 | 50.3
26 | GCATCTGGAAACGGATGC (((((.(....).))))) | -44.6 | 53.8
27 | GATCCGTAGCCGGATC ((((((....)))))) | -47.9 | 56.1
28 | GCGGAATACCGC ((((....)))) | -21.9 | 54.2
29 | GATCGATTATTCGATC ((((((....)))))) | -42.7 | 54.2
30 | GCGATTGTCGC ((((...)))) | -19.6 | 48.2
31 | GCTGACGAAAGTCCTAGC ((((((....)))..))) | -17 | 34.3
32 | GCGCCTCGAAAGAGCCGC (((.(((....))).))) | -37.9 | 52.2
33 | GATCTTACAGAAGATC ((((((....)))))) | -31.8 | 38.4
34 | GATCTGATACCAGATC ((((((....)))))) | -40.8 | 47.1
35 | GAAGCGGGAAACTGCTTC (((((.(....).))))) | -40.4 | 53
36 | GATCAACATTTTGATC ((((((....)))))) | -31.1 | 42.6
37 | GGAAGTGGAAACATTTCC ((((.((....)).)))) | -27.9 | 40.3
38 | GCCTTGCGAAAGCTTGGC (((..((....))..))) | -20.9 | 60
39 | GGCCCCACGAAAGTGGCC (((..(((....)))))) | -11.8 | 44.7
40 | GGCACCACGAAAGTGGCC (((..(((....)))))) | -11.6 | 38.1
41 | GCAACTGGAAACAGTTAC (.(((((....))))).) | -14.5 | 36.3
42 | GCACATTCGAAAGAATGC (((..(((....)))))) | -13.8 | 33
43 | GCCTTGCGAAAGCGAAGC ((.(.((....)).).)) | -8.01 | 45
44 | GCAGTGCGAAAGCTCCGC ((.(.((....)).).)) | -11.9 | 47.9
45 | GATCCTTCTGAGGATC ((((((....)))))) | -38.4 | 53.7
46 | GGTTAGGGAAACCTGATC (.(.(((....))).).) | -11.7 | 31

Row | Sequence | folding enthalpy [1] [kcal/mol] | Tm [2] [°C]
47 | GTCACCGAAAGGTAAGAC ((((((....)))..))) | -19.6 | 39
48 | CGCGGACCTTCCGCG ((((((...)))))) | -28.5 | 69.2
49 | GCATGGCGAAAGCCTGC (((.(((....)))))) | -27 | 63.8
50 | GCATCTGGAAACAGATAC (.(((((....))))).) | -16.8 | 36.3
51 | GAGCAGGGAAACCTGCCC (.(((((....))))).) | -12.8 | 42.1
52 | CGCGGACGAATCCGCG ((((((....)))))) | -33.2 | 68.5
53 | GAATGAGAAATCATTC ((((((....)))))) | -26.8 | 43
54 | GTCGTAGGAAACCACGAC (((((.(....).))))) | -31.8 | 49.1
55 | GCATGTGGAAACATGTGC (((..((....))..))) | -31.6 | 49.6
56 | GTTGGCTCGAAAGAGAAC (((..(((....)))))) | -17.1 | 34.9
57 | GACCTCGGAAACGAGGCC (.(((((....))))).) | -13 | 55.4
58 | GGCACTGGAAACAGTACC ((.((((....)))).)) | -33 | 43
59 | GACCCCCGAAAGGGTGTC (((.(((....))).))) | -25 | 51.8
60 | GTCGACGAAAGTCCGGAC ((((((....)))..))) | -18.1 | 37
61 | GATCGAGCCTCGATC ((((((...)))))) | -34.9 | 52.8
62 | GCTGCAGGAAACTGTGGC ((..(((....)))..)) | -25.8 | 46.5
63 | GCATTCGAAAGAACATGC ((((((....)))..))) | -15.8 | 33
64 | GAGCTTGGAAACGAGCTC (((((.(....).))))) | -45.1 | 53.4
65 | GCCAATCCGAAAGGAGGC (((..(((....)))))) | -22.2 | 47
66 | GATCTGGGAAACCAGACC (.(((((....))))).) | -16.1 | 38.5
67 | GGTCACGAAAGTGAACC ((((((....))).))) | -27.2 | 55.6
68 | GCTATCCCGAAAGGGAGC (((..(((....)))))) | -11.7 | 38.9
69 | GGGAGCGAAAGCTCTCCC ((((((....)))..))) | -11.8 | 52.2

Row | Sequence | folding enthalpy [1] [kcal/mol] | Tm [2] [°C]
70 | GTTCCCCGAAAGGGAAC (((.(((....)))))) | -29.6 | 61.2
71 | GTGTGGGGAAACTCGCAC (((.(.(....).).))) | -29.9 | 42.8
72 | GCGTCTACACGC ((((....)))) | -25.9 | 51.4
73 | GATATGGGAAACCATACC (.(((((....))))).) | -15 | 29.5
74 | CGGCCACGGAAACGTCCG (((..(((....)))))) | -10.4 | 33.6
75 | GAGAGCGAAAGCTGTCTC ((((((....)))..))) | -20.3 | 51.1
76 | GCATACGAAAGTATGTGC ((((((....)))..))) | -23 | 52.2
77 | GCCTGGCGAAAGCCAAGC ((.((((....)))).)) | -17.5 | 57.7
78 | GTCTCCCGAAAGGGTGAC (((.(((....))).))) | -31.1 | 56.5
79 | GCTTTAGAAATAAAGC ((((((....)))))) | -31.4 | 45.1
80 | GATCTCAGACGAGATC ((((((....)))))) | -36.9 | 51.2
81 | GTCTTTGCGAAAGCAGAC (((..(((....)))))) | -16.3 | 34.6
82 | GGAAAGCGAAAGCTATCC (((.(((....))).))) | -25.2 | 47.2
83 | GTGGCGTCGAAAGACCAC (((..(((....)))))) | -12.9 | 44.5
84 | GGGCACGAAAGTGAACCC ((((((....)))..))) | -16.6 | 51.7
85 | GCACTTGGAAACAAGTGC (((((((....))))))) | -34.6 | 67.7
86 | GCGTACAGACGC ((((....)))) | -22.5 | 51
87 | GGAAAACGAAAGTTTCC (((.(((....)))))) | -21.7 | 44.1
88 | TGGTTGAAAAACCA (((((....))))) | -15.1 | 47
89 | GCAAGGCGAAAGCCGGGC ((..(((....)))..)) | -20.9 | 65.5
90 | GGTCTGGCGAAAGCCACC (((..(((....)))))) | -7.45 | 27.1
91 | GTCCTCGAAAGAGAGGAC ((((((....)))..))) | -30.2 | 52.9
92 | GCATCTGGAAACAGGTGC (((.(((....))).))) | -40.5 | 52.2
